Data from ChEMBL document CHEMBL1137637, “Quinuclidine derivatives as potential antiparasitics” (Antimicrob Agents Chemother, 2007).
Converted amounts (≈) assume the structure as drawn.

Legend:
Leishmania amazonensis [1] = assay: Inhibition of sterol biosynthesis in Leishmania mexicana amazonensis promastigotes assessed as reduction in endogenous episterol level at 0.3 uM after 96 hrs by gas-liquid chromatography; type: functional; parameters: scale not given: the % may be the effect or the level left
Procedure, shortened: (§1)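 Promastigotes grown in liver infusion-tryptose medium with lactalbumin and 10% fetal calf serum at 26°C, static; drug added at 0.5 × 10⁷ to 1 × 10⁷ cells/ml and cells exposed for 96 h. Total lipids extracted; neutral lipids separated from polar lipids by silicic acid column chromatography; free sterols quantified by capillary gas-liquid chromatography and mass spectrometry as mass % of total sterols.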

Leishmania amazonensis [2] = assay: Inhibition of sterol biosynthesis in Leishmania mexicana amazonensis promastigotes assessed as reduction in exogenous cholesterol level at 0.3 uM after 96 hrs by gas-liquid chromatography; type: functional; parameters: scale not given: the % may be the effect or the level left; procedure, shortened: as §1
Leishmania amazonensis [3] = assay: Inhibition of sterol biosynthesis in Leishmania mexicana amazonensis promastigotes assessed as reduction in endogenous episterol level at 0.1 uM after 96 hrs by gas-liquid chromatography; type: functional; parameters: scale not given: the % may be the effect or the level left
Procedure, shortened: (§2)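 L. mexicana promastigotes exposed to compound for 96 h. Total lipids extracted and neutral sterols separated from polar lipids by silicic acid column chromatography. Sterols analysed by TLC and by quantitative capillary gas-liquid chromatography with mass spectrometry. Composition expressed as mass % of free sterols, compared with untreated control.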

[4] = test system: Trypanosoma brucei rhodesiense; assay: Trypanocidal activity against Trypanosoma brucei rhodesiense STIB 900 bloodstream form after 72 hrs by resazurin assay; type: functional, organism-based; settings: STIB 900, 72 h
Procedure, shortened: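 T. b. rhodesiense STIB 900 bloodstream forms in MEM with 2-mercaptoethanol and 15% heat-inactivated horse serum, with serial drug dilutions. Incubated 72 h at 37°C in 5% CO2. Resazurin added for 2–4 h more, fluorescence read at ex 536/em 588 nm. IC50 from sigmoidal curve. Duplicate, with an independent repeat for actives.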

Leishmania amazonensis [5] = assay: Inhibition of sterol biosynthesis in Leishmania mexicana amazonensis promastigotes assessed as reduction in endogenous 5-dehydro episterol level at 0.3 uM after 96 hrs by gas-liquid chromatography; type: functional; parameters: scale not given: the % may be the effect or the level left; procedure, shortened: as §1
Trypanosoma cruzi = assay: Antitrypanosomal activity against trypomastigotes of Trypanosoma cruzi Tulahuen C2C4 containing lacZ gene in rat L6 cells after 4 days by chlorophenol red-beta-D-galactopyranoside/Nonidet assay; type: functional, organism-based; settings: Tulahuen C2C4, L6, 96 h
Procedure, shortened: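 L-6 rat myoblasts seeded at 2,000 cells/well in RPMI 1640 with 10% FBS and 2 mM L-glutamine. After 24 h, 5,000 T. cruzi Tulahuen C2C4 lacZ trypomastigotes added with serial drug dilution. Incubated at 37°C in 5% CO2 for 4 days. CPRG/Nonidet substrate added and colour read at 540 nm after 2–4 h. IC50 from sigmoidal curve. Duplicate determinations.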

[6] = target: T1, Farnesyltransferase, putative (Leishmania major, UniProt Q4Q5W4); assay: Inhibition of Leishmania major recombinant squalene synthase expressed in Escherichia coli by liquid scintillation counter
T1 sequence (Q4Q5W4 whole entry): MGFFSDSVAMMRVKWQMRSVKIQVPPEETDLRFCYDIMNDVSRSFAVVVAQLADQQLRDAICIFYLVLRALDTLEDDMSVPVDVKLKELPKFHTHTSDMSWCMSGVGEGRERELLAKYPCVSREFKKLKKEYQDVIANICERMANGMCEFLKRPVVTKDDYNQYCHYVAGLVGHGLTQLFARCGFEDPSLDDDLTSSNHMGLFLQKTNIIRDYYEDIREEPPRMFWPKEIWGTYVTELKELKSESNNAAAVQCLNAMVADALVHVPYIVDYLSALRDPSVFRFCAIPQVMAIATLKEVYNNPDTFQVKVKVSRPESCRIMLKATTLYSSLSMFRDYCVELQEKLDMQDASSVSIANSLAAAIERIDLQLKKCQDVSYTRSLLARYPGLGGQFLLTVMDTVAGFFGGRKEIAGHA
Procedure, shortened: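 Soluble E. coli extract expressing L. major SQS truncated by 16 N-terminal and 40 C-terminal residues. Buffer: 50 mM phosphate pH 7.4, 20 mM MgCl2, 5 mM CHAPS, 1% Tween 80, 10 mM DTT, BSA, 0.25 mM NADPH, and a glucose-6-phosphate/G6PDH regenerating system. Substrate 0.5 μM radiolabelled farnesyl pyrophosphate. Squalene band counted by scintillation. IC50 from hyperbolic plot of five concentrations in duplicate, usually run twice.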

Leishmania amazonensis [7] = assay: Antileishmanial activity against Leishmania mexicana amazonensis promastigotes by trypan blue exclusion method; type: functional, organism-based
Procedure, shortened: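 L. mexicana amazonensis promastigotes cultured in liver infusion-tryptose medium with lactalbumin and 10% FCS at 26°C, unagitated. Cultures started at 2 × 10⁶ cells/ml and drug added at 0.5–1 × 10⁷ cells/ml. Density counted by electronic particle counter and hemocytometer. Viability by trypan blue exclusion. Triplicate growth experiments.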

Leishmania amazonensis [8] = assay: Inhibition of sterol biosynthesis in Leishmania mexicana amazonensis promastigotes assessed as reduction in endogenous 5-dehydro episterol level at 0.1 uM after 96 hrs by gas-liquid chromatography; type: functional; parameters: scale not given: the % may be the effect or the level left; procedure, shortened: as §2
Squalene synthase = target: T2, Squalene synthase (Homo sapiens, UniProt P37268); assay: Inhibition of human recombinant squalene synthase expressed in Escherichia coli BL21(DE3 pLysS) by liquid scintillation counter
T2 sequence (P37268 whole entry): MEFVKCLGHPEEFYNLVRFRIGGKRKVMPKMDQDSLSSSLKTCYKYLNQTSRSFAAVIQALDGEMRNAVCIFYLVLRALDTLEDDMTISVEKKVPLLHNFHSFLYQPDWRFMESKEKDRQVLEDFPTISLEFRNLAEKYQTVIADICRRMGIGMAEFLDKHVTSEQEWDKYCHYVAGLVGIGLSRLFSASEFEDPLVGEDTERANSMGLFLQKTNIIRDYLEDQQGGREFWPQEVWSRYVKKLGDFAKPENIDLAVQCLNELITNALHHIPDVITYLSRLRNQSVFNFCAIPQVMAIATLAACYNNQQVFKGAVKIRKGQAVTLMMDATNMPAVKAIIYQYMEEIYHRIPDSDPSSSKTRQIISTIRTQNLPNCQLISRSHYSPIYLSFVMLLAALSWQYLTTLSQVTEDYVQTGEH
Procedure, shortened: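 Human SQS in extracts of E. coli BL21(DE3 pLysS) carrying pHSS16, assayed under the same conditions as the L. major enzyme. Buffer: phosphate pH 7.4, MgCl2, CHAPS, Tween 80, DTT, BSA, and NADPH with a regenerating system. Substrate 0.5 μM radiolabelled farnesyl pyrophosphate. Squalene band radioactivity counted by scintillation.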

L6 = assay: Cytotoxicity against rat L6 cells after 72 hrs by resazurin assay; type: cell-based; settings: L6, 72 h
Procedure, shortened: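 L-6 cells seeded at 4 × 10⁴ cells/ml in RPMI 1640 with 10% FBS and 2 mM L-glutamine. After 24 h, medium replaced with serial drug dilution and incubated for 72 h at 37°C in 5% CO2. Resazurin added for 2–4 h, fluorescence read at ex 536/em 588 nm. IC50 from sigmoidal curve. Duplicate, with an independent repeat for actives.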

Leishmania donovani = assay: Antileishmanial activity against Leishmania donovani MHOM/ET/67/L82 axenic amastigotes after 72 hrs by resazurin assay; type: functional, organism-based; settings: MHOM/ET/67/L82, 72 h
Procedure, shortened: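 L. donovani MHOM/ET/67/L82 amastigotes grown axenically at 37°C in synthetic minimal medium at pH 5.4 with 10% heat-inactivated FBS under 5% CO2. 1 × 10⁵ amastigotes per well with seven threefold dilutions, 30 to 0.041 μg/ml. After 72 h, resazurin added for 2–4 h more. Fluorescence read at ex 536/em 588 nm. IC50 taken from sigmoidal curve. Run in duplicate, with an independent repeat for actives.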

Leishmania amazonensis [9] = assay: Inhibition of sterol biosynthesis in Leishmania mexicana amazonensis promastigotes assessed as reduction in exogenous cholesterol level at 0.1 uM after 96 hrs by gas-liquid chromatography; type: functional; parameters: scale not given: the % may be the effect or the level left; procedure, shortened: as §2
Plasmodium falciparum = assay: Antiplasmodial activity after 48 hrs against chloroquine and pyrimethamine-resistant Plasmodium falciparum K1 in human erythrocytes by [3H]hypoxanthine uptake; type: functional, organism-based
Procedure, shortened: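 P. falciparum K1 in human red cells in RPMI 1640 with 5% Albumax, exposed to serial drug dilutions. Incubated 48 h at 37°C under reduced oxygen, then 0.5 μCi [³H]hypoxanthine per well for 24 h more. Cells harvested onto glass-fibre filters and counted by scintillation. Result expressed as % of untreated control, with IC50 from sigmoidal curve. Duplicate, plus an independent repeat for actives.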

Leishmania amazonensis [10] = assay: Inhibition of sterol biosynthesis in Leishmania mexicana amazonensis promastigotes assessed as reduction in endogenous episterol level at 10 uM after 96 hrs by gas-liquid chromatography; type: functional; parameters: scale not given: the % may be the effect or the level left; procedure, shortened: as §2
Leishmania amazonensis [11] = assay: Inhibition of sterol biosynthesis in Leishmania mexicana amazonensis promastigotes assessed as reduction in exogenous cholesterol level at 3 uM after 96 hrs by gas-liquid chromatography; type: functional; parameters: scale not given: the % may be the effect or the level left; procedure, shortened: as §2
Leishmania amazonensis [12] = assay: Inhibition of sterol biosynthesis in Leishmania mexicana amazonensis promastigotes assessed as reduction in endogenous 5-dehydro episterol level at 3 uM after 96 hrs by gas-liquid chromatography; type: functional; parameters: scale not given: the % may be the effect or the level left; procedure, shortened: as §2
Leishmania amazonensis [13] = assay: Inhibition of sterol biosynthesis in Leishmania mexicana amazonensis promastigotes assessed as reduction in exogenous cholesterol level at 10 uM after 96 hrs by gas-liquid chromatography; type: functional; parameters: scale not given: the % may be the effect or the level left; procedure, shortened: as §2
Leishmania amazonensis [14] = assay: Inhibition of sterol biosynthesis in Leishmania mexicana amazonensis promastigotes assessed as reduction in endogenous 5-dehydro episterol level at 10 uM after 96 hrs by gas-liquid chromatography; type: functional; parameters: scale not given: the % may be the effect or the level left; procedure, shortened: as §2
Leishmania amazonensis [15] = assay: Inhibition of sterol biosynthesis in Leishmania mexicana amazonensis promastigotes assessed as reduction in endogenous episterol level at 3 uM after 96 hrs by gas-liquid chromatography; type: functional; parameters: scale not given: the % may be the effect or the level left; procedure, shortened: as §2
Leishmania amazonensis [16] = assay: Inhibition of sterol biosynthesis in Leishmania mexicana amazonensis promastigotes assessed as reduction in exogenous cholesterol level at 1 uM after 96 hrs by gas-liquid chromatography; type: functional; parameters: scale not given: the % may be the effect or the level left; procedure, shortened: as §2
Leishmania amazonensis [17] = assay: Inhibition of sterol biosynthesis in Leishmania mexicana amazonensis promastigotes assessed as reduction in endogenous episterol level at 1 uM after 96 hrs by gas-liquid chromatography; type: functional; parameters: scale not given: the % may be the effect or the level left; procedure, shortened: as §2
Leishmania amazonensis [18] = assay: Inhibition of sterol biosynthesis in Leishmania mexicana amazonensis promastigotes assessed as reduction in endogenous cholesta-5,7,24-trien-3beta-ol level at 3 uM after 96 hrs by gas-liquid chromatography; type: functional; parameters: scale not given: the % may be the effect or the level left; procedure, shortened: as §2
Leishmania amazonensis [19] = assay: Inhibition of sterol biosynthesis in Leishmania mexicana amazonensis promastigotes assessed as reduction in endogenous cholesta-7,24-dien-3beta-ol level at 3 uM after 96 hrs by gas-liquid chromatography; type: functional; parameters: scale not given: the % may be the effect or the level left; procedure, shortened: as §2
Leishmania amazonensis [20] = assay: Inhibition of sterol biosynthesis in Leishmania mexicana amazonensis promastigotes assessed as reduction in endogenous 5-dehydro episterol level at 1 uM after 96 hrs by gas-liquid chromatography; type: functional; parameters: scale not given: the % may be the effect or the level left; procedure, shortened: as §2
Leishmania amazonensis [21] = assay: Inhibition of sterol biosynthesis in Leishmania mexicana amazonensis promastigotes assessed as reduction in endogenous cholesta-7,24-dien-3beta-ol level at 1 uM after 96 hrs by gas-liquid chromatography; type: functional; parameters: scale not given: the % may be the effect or the level left; procedure, shortened: as §2
Leishmania amazonensis [22] = assay: Inhibition of sterol biosynthesis in Leishmania mexicana amazonensis promastigotes assessed as reduction in endogenous cholesta-5,7,24-trien-3beta-ol level at 1 uM after 96 hrs by gas-liquid chromatography; type: functional; parameters: scale not given: the % may be the effect or the level left; procedure, shortened: as §2

C1=C(c2ccc(OCc3ccccc3)cc2)C2CCN1CC2
Activity (Leishmania amazonensis [1]): 22.9%
Activity (Leishmania amazonensis [2]): 52.9%
Activity (Leishmania amazonensis [3]): 15.4%
IC50 [4]: 1.1 µM
Activity (Leishmania amazonensis [5]): 24.2%
IC50 (Trypanosoma cruzi): 3.1 µM
IC50 [6]: 0.1 µM
MIC (Leishmania amazonensis [7]): 0.3 µM (≈ 0.0874 µg/mL)
Activity (Leishmania amazonensis [8]): 53%
IC50 (Squalene synthase): 0.25 µM
IC50 (L6): 47.2 µM
IC50 (Leishmania donovani): 1.1 µM
Activity (Leishmania amazonensis [9]): 31.6%
IC50 (Plasmodium falciparum): 4.8 µM

CCOC(=O)Cc1ccc(C#CC2(O)CN3CCC2CC3)cc1 (stereo unspecified)
Activity (Leishmania amazonensis [10]): 18.8%
Activity (Leishmania amazonensis [11]): 28.4%
Activity (Leishmania amazonensis [12]): 48.6%
Activity (Leishmania amazonensis [13]): 62.3%
IC50 [4]: 258 µM
IC50 (Trypanosoma cruzi): 25.6 µM
Activity (Leishmania amazonensis [14]): 18.9%
IC50 [6]: 0.97 µM
MIC (Leishmania amazonensis [7]): 10 µM (≈ 3.13 µg/mL)
IC50 (Squalene synthase): 0.66 µM
IC50 (L6): > 287 µM
IC50 (Leishmania donovani): 17.3 µM
Activity (Leishmania amazonensis [15]): 23%
IC50 (Plasmodium falciparum): 10 µM

OC[C@@H]1CC2CCN1C[C@@H]2C#Cc1ccc(-c2ccccc2)cc1 (stereo partly specified)
Activity (Leishmania amazonensis [16]): 10.3%
Activity (Leishmania amazonensis [11]): 25.2%
Activity (Leishmania amazonensis [12]): 33.7%
Activity (Leishmania amazonensis [13]): >99%
IC50 [4]: 1.2 µM
IC50 (Trypanosoma cruzi): 5.6 µM
IC50 [6]: > 1 µM
MIC (Leishmania amazonensis [7]): 3 µM (≈ 0.952 µg/mL)
Activity (Leishmania amazonensis [17]): 4.4%
Activity (Leishmania amazonensis [18]): 24.8%
Activity (Leishmania amazonensis [19]): 7%
Activity (Leishmania amazonensis [20]): 36.4%
IC50 (L6): 10.7 µM
IC50 (Leishmania donovani): 18.5 µM
Activity (Leishmania amazonensis [15]): 9.3%
Activity (Leishmania amazonensis [21]): 7.2%
Activity (Leishmania amazonensis [22]): 41.7%
IC50 (Plasmodium falciparum): 0.6 µM
